Experimental data taken from ChEMBL document CHEMBL1773023, “Potent and selective phosphopeptide mimetic prodrugs targeted to the Src homology 2 (SH2) domain of signal transducer and activator of transcription 3” (J Med Chem, 2011).
The source made the active and inactive calls. No cut-off for these calls is given here.

Columns and labels:
[1] = target: T1, Signal transducer and activator of transcription 3 (Homo sapiens, UniProt P40763); assay: Inhibition of IL6-induced SH2 domain of Stat3 phosphorylation at Tyr705 in human A375 cells up to 10 uM treated 1.5 hrs before IL6 challenge measured after 30 mins by Western blotting; assay type: cell-based; conditions: A-375
T1 sequence (P40763 whole entry, the tested form may be a part): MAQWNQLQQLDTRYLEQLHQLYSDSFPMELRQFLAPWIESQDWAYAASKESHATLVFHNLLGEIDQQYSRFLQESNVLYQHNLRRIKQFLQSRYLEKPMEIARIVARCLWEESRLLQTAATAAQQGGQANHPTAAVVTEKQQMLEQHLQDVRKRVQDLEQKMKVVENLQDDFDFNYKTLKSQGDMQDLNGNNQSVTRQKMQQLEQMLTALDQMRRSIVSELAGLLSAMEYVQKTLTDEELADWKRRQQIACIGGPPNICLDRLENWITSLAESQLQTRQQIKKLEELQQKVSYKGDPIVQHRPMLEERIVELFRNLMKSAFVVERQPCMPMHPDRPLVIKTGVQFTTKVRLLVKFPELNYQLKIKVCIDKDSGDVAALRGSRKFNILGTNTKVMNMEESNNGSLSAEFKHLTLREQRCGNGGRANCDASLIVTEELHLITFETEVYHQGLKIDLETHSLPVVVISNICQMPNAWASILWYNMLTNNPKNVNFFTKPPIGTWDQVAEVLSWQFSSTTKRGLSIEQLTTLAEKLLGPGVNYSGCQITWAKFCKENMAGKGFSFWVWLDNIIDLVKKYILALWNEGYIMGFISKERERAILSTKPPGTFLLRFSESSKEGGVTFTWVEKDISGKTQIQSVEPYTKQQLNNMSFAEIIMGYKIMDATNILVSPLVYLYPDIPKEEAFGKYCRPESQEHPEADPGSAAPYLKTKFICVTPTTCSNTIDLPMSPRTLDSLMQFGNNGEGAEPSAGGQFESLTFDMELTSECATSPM
Outline: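 Hey, MeWo and A375 cells (3×10^5/well, RPMI1640, overnight, fresh medium) given increasing prodrug concentrations for 2 h, with IL-6 10 ng/mL during the final 30 min; pStat3 and total Stat3 by Western blot.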

[2] = target: T1, Signal transducer and activator of transcription 3; assay: Inhibition of SH2 domain of Stat3 phosphorylation at Tyr705 in human SKOV3-ip cells up to 10 uM by Western blotting
[3] = Cytotoxicity against human NCI-H528 cells assessed as cell growth inhibition at 5 to 10 uM after 72 hrs by MTT assay; assay type: functional
Outline: (§1)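 Cell lines with constitutive Stat3 phosphorylation (melanoma, NSCLC) exposed to prodrug at 5–10 μM. Percent growth inhibition recorded.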

[4] = target: T1, Signal transducer and activator of transcription 3; assay: Inhibition of constitutive SH2 domain of Stat3 phosphorylation at Tyr705 in human SKOV3-ip cells at 1 uM measured after 2 hrs by Western blotting
MeWo = assay: Cytotoxicity against human MeWo cells assessed as cell growth inhibition at 5 to 10 uM after 72 hrs by MTT assay; assay type: functional; outline: as §1
[5] = target: T1, Signal transducer and activator of transcription 3; assay: Inhibition of SH2 domain of Stat3 phosphorylation at Tyr705 in human HCC-827 cells at 5 uM after 4 hrs by Western blotting; assay type: cell-based
Outline: (§2)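 HCC-827 NSCLC cells treated with 5 μM prodrug and sampled over a time course from 10 min to 24 h; pStat3 by Western blot.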

[6] = Cytotoxicity against human NCI-H1819 cells assessed as cell growth inhibition at 5 to 10 uM after 72 hrs by MTT assay; assay type: functional; outline: as §1
[7] = Cytotoxicity against human HCC827 cells after 72 hrs by SRB assay; assay type: functional, cell-based; conditions: HCC827, 72 h
Outline: (§3)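 Cancer cell lines (MCF-7, SKOV3-ip, HCC-827) dosed daily with prodrug for three days; viability by SRB assay.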

MDA-MB-468 [8] = assay: Decrease of cyclin D1 gene expression in human MDA-MB-468 cells at 5 uM; assay type: functional, cell-based
[9] = target: T2, Signal transducer and activator of transcription 1-alpha/beta (Homo sapiens) (UniProt P42224); assay: Inhibition of IFN-gamma-induced Stat1 phosphorylation at Tyr701 in human MDA-MB-468 cells at 5 uM treated 1.5 hrs before IFN-gamma challenge measured after 30 mins by Western blotting; assay type: cell-based
T2 sequence (whole entry): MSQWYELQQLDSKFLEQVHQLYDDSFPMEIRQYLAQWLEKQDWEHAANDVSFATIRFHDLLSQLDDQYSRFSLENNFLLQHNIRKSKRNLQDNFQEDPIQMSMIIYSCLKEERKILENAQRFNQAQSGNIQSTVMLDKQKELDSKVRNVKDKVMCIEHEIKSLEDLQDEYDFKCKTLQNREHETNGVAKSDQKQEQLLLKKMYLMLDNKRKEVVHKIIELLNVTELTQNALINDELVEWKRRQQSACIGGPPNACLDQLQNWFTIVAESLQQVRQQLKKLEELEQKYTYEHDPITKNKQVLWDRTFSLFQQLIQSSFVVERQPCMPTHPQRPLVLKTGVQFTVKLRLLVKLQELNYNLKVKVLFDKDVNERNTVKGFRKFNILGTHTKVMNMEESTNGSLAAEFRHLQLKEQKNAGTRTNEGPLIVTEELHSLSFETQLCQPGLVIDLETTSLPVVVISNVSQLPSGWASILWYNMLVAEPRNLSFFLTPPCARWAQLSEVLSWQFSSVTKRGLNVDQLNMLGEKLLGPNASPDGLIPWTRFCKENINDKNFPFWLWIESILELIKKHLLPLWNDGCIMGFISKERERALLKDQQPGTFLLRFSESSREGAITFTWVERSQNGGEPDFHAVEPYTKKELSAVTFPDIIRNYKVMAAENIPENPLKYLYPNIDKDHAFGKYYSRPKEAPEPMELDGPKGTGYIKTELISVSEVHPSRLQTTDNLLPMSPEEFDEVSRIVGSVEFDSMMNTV
Outline: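 MDA-MB-468 cells exposed to rising prodrug concentrations for 1.5 h, then interferon γ 25 ng/mL for 30 min; Western blot for pTyr701 and total Stat1.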

[10] = target: T1, Signal transducer and activator of transcription 3; assay: Inhibition of SH2 domain of Stat3 phosphorylation at Tyr705 in human HCC-827 cells at 5 uM after 10 mins by Western blotting; assay type: cell-based; outline: as §2
[11] = target: Baculoviral IAP repeat-containing protein 5 (Homo sapiens) (UniProt O15392); assay: Inhibition of survivin in human HCC-827 cells at 5 uM after up to 48 hrs by Western blotting; assay type: cell-based
Sequence of Baculoviral IAP repeat-containing protein 5 (Homo sapiens) (O15392 whole entry, the tested form may be a part): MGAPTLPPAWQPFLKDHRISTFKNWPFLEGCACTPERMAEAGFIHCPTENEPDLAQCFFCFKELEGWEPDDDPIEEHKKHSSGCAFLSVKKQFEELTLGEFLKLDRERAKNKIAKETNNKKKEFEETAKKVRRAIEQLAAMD

[12] = target: T1, Signal transducer and activator of transcription 3; assay: Inhibition of SH2 domain of Stat3 phosphorylation at Tyr705 in human HCC-827 cells at 5 uM after 24 hrs by Western blotting; assay type: cell-based; outline: as §2
[13] = target: T1, Signal transducer and activator of transcription 3; assay: Inhibition of SH2 domain of Stat3 constitutive phosphorylation at Tyr705 in human MDA-MB-468 cells at 5 uM after 4 hrs by Western blotting; assay type: cell-based
Outline: (§4)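 MDA-MB-468 cells given a single 5 μM prodrug dose and harvested at set times; pTyr705 and total Stat3 by Western blot of 12 μg lysate protein on 8% SDS-PAGE.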

MDA-MB-468 [14] = assay: Decrease of Bcl-xl gene expression in human MDA-MB-468 cells at 5 uM; assay type: functional, cell-based
[15] = target: T1, Signal transducer and activator of transcription 3; assay: Inhibition of SH2 domain of Stat3 constitutive phosphorylation at Tyr705 in human MDA-MB-468 cells at 5 uM after 30 mins by Western blotting; assay type: cell-based; outline: as §4
[16] = target: RAC-alpha serine/threonine-protein kinase (Homo sapiens) (UniProt P31749); assay: Inhibition of EGF-induced Akt phosphorylation at Ser473 in human MDA-MB-468 cells at 5 uM treated 1.5 hrs before EGF challenge measured after 30 mins by Western blotting; assay type: cell-based
Sequence of RAC-alpha serine/threonine-protein kinase (Homo sapiens) (P31749 whole entry): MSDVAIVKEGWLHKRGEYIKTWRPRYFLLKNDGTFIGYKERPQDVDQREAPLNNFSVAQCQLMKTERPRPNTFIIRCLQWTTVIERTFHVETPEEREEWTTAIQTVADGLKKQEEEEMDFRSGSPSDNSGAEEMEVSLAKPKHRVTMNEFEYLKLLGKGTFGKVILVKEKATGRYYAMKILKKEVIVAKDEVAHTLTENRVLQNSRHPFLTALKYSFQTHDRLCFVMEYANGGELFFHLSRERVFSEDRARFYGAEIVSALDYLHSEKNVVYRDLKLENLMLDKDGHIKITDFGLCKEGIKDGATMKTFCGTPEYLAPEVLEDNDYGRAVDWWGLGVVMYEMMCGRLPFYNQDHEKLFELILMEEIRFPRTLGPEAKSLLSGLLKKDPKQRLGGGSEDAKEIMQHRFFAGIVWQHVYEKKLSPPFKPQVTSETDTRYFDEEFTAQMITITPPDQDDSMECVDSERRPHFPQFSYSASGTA
Outline: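 MDA-MB-468 cells pretreated 1.5 h with prodrug (5 μM), then EGF 100 ng/mL for 30 min; lysates split onto three PVDF blots probed for phospho/total Stat3, pSer473/total Akt, and phospho/total Stat5.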

[17] = target: T1, Signal transducer and activator of transcription 3; assay: Inhibition of SH2 domain of Stat3 constitutive phosphorylation at Tyr705 in human MDA-MB-468 cells at 0.5 uM after 2 hrs by Western blotting; assay type: cell-based
Outline: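 MDA-MB-468 cells (4×10^5/well, DMEM 10% FCS, overnight) given prodrug from freshly made 10 mM DMSO stock for 2 h. Lysates in Hepes pH 7.4 Triton buffer with phosphatase/protease inhibitors; 12 μg protein on 8% SDS-PAGE, PVDF, probed for pStat3 Y705 by ECL, then stripped and reprobed for total Stat3.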

MCF7 = assay: Cytotoxicity against human MCF7 cells after 72 hrs by SRB assay; assay type: functional, cell-based; conditions: MCF7, 72 h; outline: as §3

inhibition [1]: Active
inhibition [2]: Active
inhibition [4]: Active
inhibition [5]: Active
inhibition [9]: Active
inhibition [10]: Active
inhibition [12]: Active
inhibition [13]: Active
inhibition [15]: Active
inhibition [16]: inactive
inhibition [17]: Active
SMILES: C/C(=C\C(=O)N[C@H]1CCc2cccc3c2N(C1=O)[C@H](C(=O)N[C@H](C)CCC(N)=O)C3)c1ccc(C(F)(F)P(=O)(OCOC(=O)C(C)(C)C)OCOC(=O)C(C)(C)C)cc1
growth inhibition (GI) [3]: <20%
growth inhibition (GI) (MeWo): <20%
growth inhibition (GI) [6]: <20%
IC50 [7]: > 30 µM
Activity (MDA-MB-468 [8]): inactive
inhibition [11]: Active
Activity (MDA-MB-468 [14]): inactive
IC50 (MCF7): > 30 µM
